The record followed here is ChEMBL document CHEMBL1142049, “1-(1-Naphthyl)piperazine as a novel template for 5-HT6 serotonin receptor ligands” (Bioorg Med Chem Lett, 2005).

One assay deals with T1, 5-hydroxytryptamine receptor 6 (Homo sapiens, UniProt P50406). In words: pA2 against 5-Hydroxytryptamine 6 receptor.
T1 sequence (P50406 whole entry): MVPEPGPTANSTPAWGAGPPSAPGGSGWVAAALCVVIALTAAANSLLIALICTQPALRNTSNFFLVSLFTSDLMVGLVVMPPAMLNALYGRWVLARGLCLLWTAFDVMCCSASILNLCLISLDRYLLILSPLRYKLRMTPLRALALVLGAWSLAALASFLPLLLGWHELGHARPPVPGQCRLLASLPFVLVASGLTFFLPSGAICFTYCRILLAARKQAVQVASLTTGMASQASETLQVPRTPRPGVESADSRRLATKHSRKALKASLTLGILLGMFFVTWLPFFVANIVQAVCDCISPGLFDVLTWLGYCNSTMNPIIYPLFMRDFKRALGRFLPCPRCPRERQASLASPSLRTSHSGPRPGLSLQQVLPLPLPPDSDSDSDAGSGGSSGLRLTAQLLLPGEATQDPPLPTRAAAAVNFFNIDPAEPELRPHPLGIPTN
The term pA2 denotes a measure of antagonist potency on a negative log scale. As for `O=S(=O)(c1ccccc1)c1ccc(N2CCNCC2)c2ccccc12`, the pA2 was found to be 7.5.

Another assay concerns the target T1, 5-hydroxytryptamine receptor 6. The assay is described as follows: Binding affinity against 5 Hydroxy tryptamine 6 receptor. In outline:
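Human 5-HT6 cDNA transiently expressed in HEK-293 cells, switched to dialyzed-serum medium, harvested 75 h post-transfection, PBS-washed and frozen as pellets. Nonspecific binding defined with 10 µM clozapine. Ki values from triplicate determinations.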
Usually Ki stands for the dissociation constant of the complex between target and ligand, obtained from inhibition or displacement. As for `Nc1ccc(S(=O)(=O)c2cc(Br)nc(N3CCNCC3)c2)cc1`, the Ki was ~0.1 nM. Consider `COc1ccccc1N1CCNCC1`, for which the Ki turned out to be 1.2 nM.

Compound `Brc1ccc(N2CCNCC2)c2ccccc12` displayed a Ki of 54 nM.

Consider `Nc1ccc(S(=O)(=O)c2cccc3ccccc23)cc1`, for which the Ki was found to be 34 nM. The same measure, in the same setting: next, `O=S(=O)(c1ccccc1)c1ccc(N2CCNCC2)c2ccccc12`: 3.8 nM. Same read-out and setting: next, `c1ccc(-c2cc(N3CCNCC3)c3ccccc3c2)cc1`: 9.3 nM; `O=C(c1ccccc1)c1ccc(N2CCNCC2)c2ccccc12`: 57 nM. The same measure, in the same setting: the figure for `CCc1cc(N2CCNCC2)c2ccccc2c1` is 21 nM. As to `Nc1ccc(S(=O)(=O)c2cc(Br)nc(N3CCCC3)c2)cc1`, the inhibition constant Ki was ~1 nM. On the same count and under the same terms, the figure for `O=S(=O)(c1ccc(NO)cc1)c1cccc2ccccc12` is 63 nM; for `c1ccc(Cc2ccc(N3CCNCC3)c3ccccc23)cc1` it is 35 nM.

`c1ccc(-c2ccc(N3CCNCC3)c3ccccc23)cc1` registered a Ki of 190 nM. The compound `Nc1ccc(S(=O)(=O)c2ccc(N3CCNCC3)c3ccccc23)cc1` had an inhibitory constant (Ki) of 0.9 nM.

The next assay shares this target. The assay is described as follows: Binding affinity against 5-hydroxy tryptamine 6 receptor. In a few lines:
(§1)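 Human 5-HT6 cDNA transiently expressed in HEK-293 cells, switched to dialyzed-serum medium, harvested 75 h post-transfection, PBS-washed and frozen as pellets. [3H]LSD (1 nM final) displaced by unlabeled ligand (1–10,000 nM), 90 min at room temperature in 50 mM Tris-Cl, 10 mM MgCl2, 0.1 mM EDTA, pH 7.40. Nonspecific binding defined with 10 µM clozapine. Ki values from triplicate determinations.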
`c1ccc2c(N3CCNCC3)cccc2c1` returned a Ki of 120 nM.

Another assay has the same target. The assay is described as follows: Binding affinity against 5-hydroxytryptamine 6 receptor. In a few lines: as §1
Regarding `c1ccc2c(N3CCNCC3)cccc2c1`, the Ki was 100 nM.
